Reference: PubChem BioAssay AID1381 (University of Pittsburgh Molecular Library Screening Center, 2008)
In all, about 220,000 compounds went through this assay and about 1,000 (0.45%) were called active.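 Rule for the calls: active = plate z-score of nuclear minus cytoplasmic receptor signal below a set negative limit, without overly bright fluorescence or cell loss (cut at about -3.5 in these data, passing the limit was not always enough); inactive = the rest, inconclusive results apart.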 What follows is part of a selection rich in actives, with near analogues and random picks from the rest.

Assay: inhibitors of GR-EGFP nuclear translocation, primary screen, dynein cargo transport inhibitor project, imaging, high-content, 3617.4 mouse cells (AID 1381)
Details: at 20 µM, stimulated with dexamethasone, 1 µM
Method in brief: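 Buffer or medium – tet-free medium with charcoal-stripped serum · Signal – automated 10x imaging of fixed Hoechst-stained cells · Also added – dexamethasone agonist, 1.0 µM final, for 30 min · Incubation – induction 48 h, compound 1 h, agonist 30 min · Read-out – GR-EGFP nuclear translocation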

[1] = measured here: cell count per field
[2] = measured here: cytoplasmic GR-EGFP intensity, stronger effect = higher value
[3] = measured here: nuclear GR-EGFP intensity, stronger effect = lower value

Compound	z-score (stronger effect = lower value)	z-score [1]	z-score [2]	z-score [3]
CC1=C/C(=N\S(=O)(=O)c2ccccc2)C(C(C)C)=CC1=O	-0.707 (inactive)	-0.217	-0.313	0.209
CCOc1ccc(C(=O)NC2CCN(CC(=O)NCc3cccs3)CC2)cc1	-1.07 (inactive)	-0.199	-0.19	-0.737
CC1C/C(=N/NC(=O)c2cccs2)CC(C)(C)C1 (stereo unspecified)	-1.02 (inactive)	0.142	-0.107	-0.387
C[C@@H]1C[C@@H]2O[C@H]2/C=C\C=C\C(=O)Cc2c(Cl)c(O)cc(O)c2C(=O)O1	-3.8 (active)	0.512	1.82	-1.89
COCCN(Cc1nc(-c2ccc(C(F)(F)F)cc2)no1)C(C)C	-0.214 (inactive)	0.527	-0.267	0.0742
C=CCOC(=O)C1=C[C@@H](c2ccccc2)C[C@@H](OCc2ccc(CO)cc2)O1	-0.243 (inactive)	-0.581	-0.228	0.233
CCN(CC)C(=O)CN(c1cccc([N+](=O)[O-])c1)S(=O)(=O)c1ccccc1	-0.611 (inactive)	0.944	-0.266	-0.263
Cc1cc(C)c(C#N)c(SCc2[nH]nc3c2C(c2ccccc2)C(C#N)=C(N)O3)n1 (stereo unspecified)	-0.933 (inactive)	1.23	-0.0183	-0.255
CSCCC(NC(=O)COc1ccccc1)C(=O)Nc1ccc(C)cc1 (stereo unspecified)	0.137 (inactive)	0.845	0.202	0.24
Cc1ccc(OCC(=O)Nc2cccc3c2CCCC3)cc1C	-0.29 (inactive)	0.502	-0.193	-0.445
CCn1c(SCC(=O)Nc2nc(C)cs2)nnc1C(C)NC(=O)c1ccccc1 (stereo unspecified)	0.931 (inactive)	-0.274	-0.247	-0.608
COc1ccc(-c2cc(C(F)(F)F)nc(S(C)(=O)=O)n2)cc1OC	-5.48 (active)	0.235	1.61	-2.61
Cc1ccc2nc(Nc3ncc4c(n3)CC(C)(C)CC4=O)nc(C)c2c1	0.135 (inactive)	0.445	-0.285	-0.00084
COc1ccc(NC(=S)Nc2ccccc2Cl)cn1	1.03 (inactive)	-0.0291	-0.33	0.285
COc1ccc2c(c1)cc1n2CCN=C1NN	1.67 (inactive)	-0.465	-0.0728	0.848
Cc1cccc(NC(=S)N2CCC(c3nc4ccccc4s3)CC2)c1	-0.203 (inactive)	0.43	-0.197	-0.339
Cc1ccc(S(=O)(=O)N(C)c2ccc(OCC(=O)NC3=NCCS3)cc2)cc1	0.77 (inactive)	-1.53	0.171	1.46

Compound	z-score (stronger effect = lower value)	z-score [1]	z-score [2]	z-score [3]
Cc1ccc(S(=O)(=O)C2C(=O)NC3(C)CC2c2ccccc2O3)cc1 (stereo unspecified)	-0.689 (inactive)	-0.187	-0.199	-0.503
O=C1c2ccccc2C(=O)N1Cc1cc(-c2ccccc2Cl)no1	-0.0385 (inactive)	-0.0908	-0.215	0.196
O=C1c2cccc3cc(Br)cc(c23)C(=O)N1Nc1ccccc1	0.228 (inactive)	0.252	-0.199	0.671
CCOC(=O)C(=Cc1ccccc1OC)C(=O)OCC	-5.08 (active)	0.0073	1.43	-2.52
Cn1c2ccccc2c(=O)c2c(=O)n(Cc3ccco3)c(COc3ccccc3)nc21	0.301 (inactive)	-0.271	-0.198	0.291
CCOC(=O)C1=C(CC)OC(N)=C(C#N)C1c1ccc(F)cc1F (stereo unspecified)	-3.05 (inactive)	-0.462	0.472	-1.28
COc1ccc(/C=N/N=C2/C(=O)Nc3ccccc32)cc1O	0.0879 (inactive)	-1.02	0.671	0.854
O=C(CCCOc1ccccc1)NCc1ccco1	0.563 (inactive)	-0.922	-0.00359	0.541
O=C(Nc1ccc(F)cc1)C1CCN(C(=O)c2ccc([N+](=O)[O-])cc2)CC1	-0.907 (inactive)	0.228	0.208	-0.321
Cc1cccc(OP(=O)(Nc2c(C)n(C)n(-c3ccccc3)c2=O)Oc2cccc(C)c2)c1	1.6 (inactive)	-1.31	-0.218	1.25
O=C(CCl)Nc1ccc(Sc2ccc(NC(=O)CCl)cc2)cc1	-2.59 (inactive)	0.102	0.25	-1.01
Cc1ccccc1NC(=S)Nc1cccc([N+](=O)[O-])c1	-0.523 (inactive)	-0.0166	-0.193	-0.37
COc1ccc(C(C#N)N2N=C(C)CC2(C)C)cc1 (stereo unspecified)	-0.0116 (inactive)	-0.511	-0.208	-0.808
CCN(CC)Cc1csc2ccc(Br)cc12	-0.627 (inactive)	1.15	-0.13	0.249
O=C(NCCCN1CCOCC1)c1ccc([N+](=O)[O-])cc1[N+](=O)[O-]	-0.163 (inactive)	0.317	-0.243	0.0502
O=C1C=C(c2ccc(Cl)cc2)C(=O)N1Nc1ccccc1	-4.4 (active)	-0.124	2.35	-1.87
Brc1ccc2c(c1)[C@H]1OCC[C@H]1[C@@H](c1cccs1)N2	1.51 (inactive)	-1.61	-0.149	1.53
